Here are results for two molecules from paper PMC4310626 (Biochemistry, 2014).

The target of assay [1] is E. coli NDH-1 NuoD mutant Y273F (Escherichia coli, UniProt P0AFD4+P33599, Y273F). Nature of the assay: Inhibition of dNADH oxidase activity, NuoD mutant Y273F. The assay is classed as biochemical. An outline of the steps: (§1)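 Inverted membrane vesicles came from chromosomal NuoD-segment mutant or wild-type E. coli, grown overnight at 37 °C in Terrific Broth and disrupted by sonication and French press. The assay used 80 μg protein/mL in 10 mM potassium phosphate (pH 7.0) with 1 mM EDTA, no KCN and no added acceptor, at 30 °C. After 1 min preincubation with test compound, 150 μM dNADH was added. A340 was followed (ε 6.22 mM⁻¹ cm⁻¹), and IC50 was taken as the concentration giving 50% inhibition.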

Assay [2] has as its target E. coli NDH-1, other NuoD mutants (Escherichia coli, UniProt P0AFD4+P33599). The assay can be described thus: Inhibition of dNADH oxidase activity, other NuoD mutants. The class given is biochemical. Particulars: read-out: IC50 values; all other NuoD mutants (other than G225A, Y273F). The method in brief:
as §1

The target of assay [3] is E. coli NDH-1 NuoD mutant H315R (Escherichia coli, UniProt P0AFD4+P33599, H315R). The assay can be described thus: Inhibition of dNADH oxidase activity, NuoD mutant H315R. The class given is biochemical. An outline of the steps:
as §1

Assay [4] has as its target E. coli NDH-1 NuoH mutant D63E (Escherichia coli, UniProt P0AFC7+P0AFD4+P33599, D63E). Nature of the assay: Inhibition of dNADH oxidase activity, NuoH mutant D63E. The class given is biochemical.
For assay [5], the target named is E. coli NDH-1 NuoD mutant D325A (Escherichia coli, UniProt P0AFD4+P33599, D325A). Nature of the assay: Inhibition of dNADH oxidase activity, NuoD mutant D325A. The class given is biochemical. The method in brief:
as §1

The target of assay [6] is E. coli NDH-1 NuoH mutant E36D (Escherichia coli, UniProt P0AFC7+P0AFD4+P33599, E36D). Nature of the assay: Inhibition of dNADH oxidase activity, NuoH mutant E36D. The class given is biochemical.
The target in assay [7] is E. coli NDH-1 NuoD mutant H224R (Escherichia coli, UniProt P0AFD4+P33599, H224R). Nature of the assay: Inhibition of dNADH oxidase activity, NuoD mutant H224R. Particulars: read-out: app IC50, 50% inhibition of the dNADH oxidase activity. The assay is classed as biochemical.
Assay [8] concerns the target E. coli NDH-1 NuoD mutant G225A (Escherichia coli, UniProt P0AFD4+P33599, G225A). Nature of the assay: Inhibition of dNADH oxidase activity, NuoD mutant G225A. The assay is classed as biochemical. The method in brief:
as §1

The target of assay [9] is T1, E. coli NDH-1 wild-type (Escherichia coli, UniProt P0AFD4+P33599). The assay can be described thus: Inhibition of dNADH oxidase activity in membrane vesicles, wild-type. The class given is biochemical. The method in brief: as §1
Assay [10] deals with T1, E. coli NDH-1 wild-type. The following applies: read-out: IC50 value, ref [16],[55]; cited from earlier work.
Assay [11] concerns the target E. coli NDH-1 NuoD mutant R228K (Escherichia coli, UniProt P0AFD4+P33599, R228K). The assay can be described thus: Inhibition of dNADH oxidase activity, NuoD mutant R228K. The class given is biochemical. The following applies: app IC50, 50% inhibition of the dNADH oxidase activity. The method in brief: as §1
Assay [12] addresses E. coli NDH-1 NuoD mutant R270K (Escherichia coli, UniProt P0AFD4+P33599, R270K). The assay can be described thus: Inhibition of dNADH oxidase activity, NuoD mutant R270K. The following applies: app IC50, 50% inhibition of the dNADH oxidase activity. The class given is biochemical. The method in brief:
as §1

In assay [13] the target is E. coli NDH-1 NuoD mutant R298A (Escherichia coli, UniProt P0AFD4+P33599, R298A). The assay can be described thus: Inhibition of dNADH oxidase activity, NuoD mutant R298A. The assay is classed as biochemical. The following applies: app IC50, 50% inhibition of the dNADH oxidase activity. The method in brief:
as §1

Assay [14] has as its target E. coli NDH-1 NuoD mutant R311K (Escherichia coli, UniProt P0AFD4+P33599, R311K). Nature of the assay: Inhibition of dNADH oxidase activity, NuoD mutant R311K. The class given is biochemical. The method in brief: as §1
Assay [15] has as its target E. coli NDH-1 NuoH mutant E71A (Escherichia coli, UniProt P0AFC7+P0AFD4+P33599, E71A). Nature of the assay: Inhibition of dNADH oxidase activity, NuoH mutant E71A. The assay is classed as biochemical. Particulars: app IC50, 50% inhibition of the dNADH oxidase activity.
For assay [16], the target named is E. coli NDH-1 NuoD mutant G235V (Escherichia coli, UniProt P0AFD4+P33599, G235V). Nature of the assay: Inhibition of dNADH oxidase activity, NuoD mutant G235V. The assay is classed as biochemical. The method in brief: as §1
The target in assay [17] is E. coli NDH-1 NuoH mutant Q44A (Escherichia coli, UniProt P0AFC7+P0AFD4+P33599, Q44A). Nature of the assay: Inhibition of dNADH oxidase activity, NuoH mutant Q44A. The assay is classed as biochemical.
The target of assay [18] is E. coli NDH-1 NuoD mutant G235A (Escherichia coli, UniProt P0AFD4+P33599, G235A). Nature of the assay: Inhibition of dNADH oxidase activity, NuoD mutant G235A. The class given is biochemical. The method in brief: as §1
Assay [19] deals with E. coli NDH-1 NuoH mutant E157K (Escherichia coli, UniProt P0AFC7+P0AFD4+P33599, E157K). Nature of the assay: Inhibition of dNADH oxidase activity, NuoH mutant E157K. The class given is biochemical.
Assay [20] addresses E. coli NDH-1 NuoD mutant R228A (Escherichia coli, UniProt P0AFD4+P33599, R228A). The assay can be described thus: Inhibition of dNADH oxidase activity, NuoD mutant R228A. The assay is classed as biochemical. The following applies: app IC50, 50% inhibition of the dNADH oxidase activity. The method in brief: as §1
Assay [21] has as its target E. coli NDH-1 NuoD mutant H355A (Escherichia coli, UniProt P0AFD4+P33599, H355A). Nature of the assay: Inhibition of dNADH oxidase activity, NuoD mutant H355A. The assay is classed as biochemical. An outline of the steps: as §1
Assay [22] concerns the target E. coli NDH-1 NuoD mutant D325E (Escherichia coli, UniProt P0AFD4+P33599, D325E). Nature of the assay: Inhibition of dNADH oxidase activity, NuoD mutant D325E. The class given is biochemical. An outline of the steps: as §1
Assay [23] has as its target E. coli NDH-1 NuoD mutant E236D (Escherichia coli, UniProt P0AFD4+P33599, E236D). Nature of the assay: Inhibition of dNADH oxidase activity, NuoD mutant E236D. The class given is biochemical. An outline of the steps:
as §1

Assay [24] addresses E. coli NDH-1 NuoD mutant H315A (Escherichia coli, UniProt P0AFD4+P33599, H315A). Nature of the assay: Inhibition of dNADH oxidase activity, NuoD mutant H315A. The class given is biochemical. The method in brief:
as §1

Assay [25] concerns the target E. coli NDH-1 NuoD mutant R298K (Escherichia coli, UniProt P0AFD4+P33599, R298K). The assay can be described thus: Inhibition of dNADH oxidase activity, NuoD mutant R298K. The assay is classed as biochemical. An outline of the steps: as §1
Assay [26] deals with E. coli NDH-1 NuoD mutant E236A (Escherichia coli, UniProt P0AFD4+P33599, E236A). Nature of the assay: Inhibition of dNADH oxidase activity, NuoD mutant E236A. The class given is biochemical. An outline of the steps:
as §1

Assay [27] concerns the target E. coli NDH-1 NuoH mutant K303A (Escherichia coli, UniProt P0AFC7+P0AFD4+P33599, K303A). The assay can be described thus: Inhibition of dNADH oxidase activity, NuoH mutant K303A. The assay is classed as biochemical.
Assay [28] concerns the target E. coli NDH-1 NuoD mutant E308D (Escherichia coli, UniProt P0AFD4+P33599, E308D). The assay can be described thus: Inhibition of dNADH oxidase activity, NuoD mutant E308D. The assay is classed as biochemical. The following applies: app IC50, 50% inhibition of the dNADH oxidase activity. An outline of the steps: as §1
Assay [29] concerns the target E. coli NDH-1 NuoD mutant G251V (Escherichia coli, UniProt P0AFD4+P33599, G251V). Nature of the assay: Inhibition of dNADH oxidase activity, NuoD mutant G251V. The class given is biochemical. Particulars: app IC50, 50% inhibition of the dNADH oxidase activity. The method in brief:
as §1

The target in assay [30] is E. coli NDH-1 NuoH mutant P49A (Escherichia coli, UniProt P0AFC7+P0AFD4+P33599, P49A). Nature of the assay: Inhibition of dNADH oxidase activity, NuoH mutant P49A. The class given is biochemical.
Assay [31] has as its target E. coli NDH-1 NuoH mutant E216A (Escherichia coli, UniProt P0AFC7+P0AFD4+P33599, E216A). The assay can be described thus: Inhibition of dNADH oxidase activity, NuoH mutant E216A. The assay is classed as biochemical.
In assay [32] the target is E. coli NDH-1 NuoD mutant G251A (Escherichia coli, UniProt P0AFD4+P33599, G251A). The assay can be described thus: Inhibition of dNADH oxidase activity, NuoD mutant G251A. The assay is classed as biochemical. The method in brief: as §1

Where two headings read alike, the source gives them in different places.

T1 sequence (P33599 whole entry): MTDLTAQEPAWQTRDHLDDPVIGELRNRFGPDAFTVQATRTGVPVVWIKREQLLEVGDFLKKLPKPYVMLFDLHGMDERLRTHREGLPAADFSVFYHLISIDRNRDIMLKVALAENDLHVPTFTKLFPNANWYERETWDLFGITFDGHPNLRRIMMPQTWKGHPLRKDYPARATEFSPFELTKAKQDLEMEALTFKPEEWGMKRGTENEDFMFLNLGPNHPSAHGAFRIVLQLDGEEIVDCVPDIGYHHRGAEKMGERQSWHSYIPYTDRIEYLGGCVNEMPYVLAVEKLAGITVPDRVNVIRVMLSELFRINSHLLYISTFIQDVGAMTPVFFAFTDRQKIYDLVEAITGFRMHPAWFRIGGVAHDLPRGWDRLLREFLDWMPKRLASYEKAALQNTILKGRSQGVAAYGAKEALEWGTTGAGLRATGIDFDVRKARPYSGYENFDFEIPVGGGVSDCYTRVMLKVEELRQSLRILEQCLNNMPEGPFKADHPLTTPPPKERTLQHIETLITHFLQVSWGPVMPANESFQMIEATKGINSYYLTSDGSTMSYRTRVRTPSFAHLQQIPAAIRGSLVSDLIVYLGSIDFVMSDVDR
T1 sequence (P0AFD4 whole entry): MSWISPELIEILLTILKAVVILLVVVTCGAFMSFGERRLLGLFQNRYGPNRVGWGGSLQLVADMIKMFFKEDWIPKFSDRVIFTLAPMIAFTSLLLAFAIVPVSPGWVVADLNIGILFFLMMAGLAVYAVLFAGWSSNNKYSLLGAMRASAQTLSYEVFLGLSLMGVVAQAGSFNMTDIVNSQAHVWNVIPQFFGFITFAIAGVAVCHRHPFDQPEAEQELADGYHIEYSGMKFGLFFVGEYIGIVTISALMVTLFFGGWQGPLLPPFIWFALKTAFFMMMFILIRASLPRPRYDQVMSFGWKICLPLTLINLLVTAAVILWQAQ
T1 sequence (P0AFC7 whole entry partner): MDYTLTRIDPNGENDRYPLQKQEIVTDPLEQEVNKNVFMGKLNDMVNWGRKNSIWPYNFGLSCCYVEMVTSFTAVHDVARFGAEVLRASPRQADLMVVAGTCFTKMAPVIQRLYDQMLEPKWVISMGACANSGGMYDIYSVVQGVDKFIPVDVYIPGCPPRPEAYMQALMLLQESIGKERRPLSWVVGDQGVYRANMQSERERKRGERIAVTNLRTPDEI
E. coli NDH-1 NuoD mutant Y273F, sequence (P33599 whole entry Y273F): as the sequence (P33599 whole entry) above, with Y273F counted along it
E. coli NDH-1 NuoD mutant Y273F, sequence (P0AFD4 whole entry): as the sequence (P0AFD4 whole entry) above
E. coli NDH-1 NuoD mutant Y273F, sequence (P0AFC7 whole entry partner): as the sequence (P0AFC7 whole entry partner) above
E. coli NDH-1 NuoD mutant G225A, sequence (P33599 whole entry G225A): as the sequence (P33599 whole entry) above, with G225A counted along it
E. coli NDH-1 NuoD mutant G225A, sequence (P0AFD4 whole entry): as the sequence (P0AFD4 whole entry) above
E. coli NDH-1 NuoD mutant G225A, sequence (P0AFC7 whole entry partner): as the sequence (P0AFC7 whole entry partner) above
E. coli NDH-1 NuoD mutant D325A, sequence (P33599 whole entry D325A): as the sequence (P33599 whole entry) above, with D325A counted along it
E. coli NDH-1 NuoD mutant D325A, sequence (P0AFD4 whole entry): as the sequence (P0AFD4 whole entry) above
E. coli NDH-1 NuoD mutant D325A, sequence (P0AFC7 whole entry partner): as the sequence (P0AFC7 whole entry partner) above

Regarding `[N-]=[N+]=Nc1ccc2ncnc(NCCc3ccc(I)cc3)c2c1` [AzQ, 6-azido-4-(4-iodophenetylamino) quinazoline], the “increase in the IC50 value” is around 2.5 fold in [1] (NuoD mutant Y273F versus wild-type) and around 3 fold in [8] (NuoD mutant G225A versus wild-type). In addition, the concentration for half-maximal inhibition (IC50) in assay [1] (read-out: app IC50, 50% inhibition of the dNADH oxidase activity, NuoD mutant Y273F) came out at 2530 nM; in [2], 1000 nM; in assay [3] (read-out: app IC50, 50% inhibition of the dNADH oxidase activity, NuoD mutant H315R), 903 nM; in assay [5] (read-out: app IC50, 50% inhibition of the dNADH oxidase activity, NuoD mutant D325A) it was 1140 nM; in assay [7] it was 1130 nM; in [9] (read-out: app IC50, 50% inhibition of the dNADH oxidase activity, WT, NuoD series (Table 3)), 1080 nM. Further, the IC50 in assay [9] (read-out: app IC50, 50% inhibition of the dNADH oxidase activity, WT, NuoH series (Table 4)) was found to be 1080 nM. In addition, the “decrease in the IC50 value” in assay [4] (NuoH mutant D63E versus wild-type) and in assay [6] (NuoH mutant E36D versus wild-type) was 3–4 fold each time.

For the molecule `CCCCCCCCCCCC[C@H](O)[C@H]1CC[C@H]([C@H]2CC[C@H]([C@H](O)CCCCCCCC[C@@H](O)CC3=C[C@H](C)OC3=O)O2)O1` [squamotacin], the IC50 was 2 to 10 nM in [10]; 9 nM in assay [1]; 3 nM in [11]; 4 nM in assay [3]; 2 nM in assay [12]; 2 nM in [13]. Besides, the IC50 in [14] is 4 nM; in [15], 3 nM; in assay [16] it was 6 nM; in assay [17], 5 nM; in assay [18], 4 nM; in assay [19] it was 6 nM. Also, the IC50 in assay [20] was determined as 2 nM; in [21], 5 nM; in assay [22], 5 nM; in assay [4] (app IC50, 50% inhibition of the dNADH oxidase activity, NuoH mutant D63E) it was 4 nM; in assay [23], 7 nM; in [5], 11 nM. The IC50 in assay [6] (app IC50, 50% inhibition of the dNADH oxidase activity, NuoH mutant E36D) worked out at 3 nM; in assay [24] it was 10 nM; in [25] it was 4 nM; in assay [8], 5 nM; in [26] it was 5 nM; in assay [9], 10 nM. In addition, the IC50 in [27] turned out to be 10 nM; in assay [28], 2 nM; in [29] it was 2 nM; in [30], 5 nM; in [31], 8 nM; in assay [32], 4 nM.

In general, IC50 refers to the concentration at which inhibition is half-maximal.
